Experimental data from ChEMBL document CHEMBL1121991, “4-Aroyl-1,3-dihydro-2H-imidazol-2-ones, a new class of cardiotonic agents” (1982).
“And” between values parts separate entries of the source, which are not always exact repeats. Identical values can stand only once.

Assays:
Canis familiaris [1] = experiment: Stroke work was determined after 1.0 mg/kg administration with 20 mg/kg pentobarbital in the dog heart-lung preparation; type: functional, Canis lupus familiaris
Method in brief: (§1)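 Heart-lung preparation from mongrel dogs anesthetized with pentobarbital 35 mg/kg iv. Failure was induced by adding pentobarbital 20 mg/kg to the blood reservoir, then test agent 1 mg/kg was added. Force, rate, output, stroke volume, left atrial pressure and stroke work were read 10 min later. Five preparations, means ± SE, analysis of variance.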

Canis familiaris [2] = experiment: The change in cardiac contractile force was determined after 10 min of 0.3 ug/kg administration in the dog heart-lung preparation; type: functional, Canis lupus familiaris
Method in brief: (§2)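 Dog heart-lung preparation from mongrel dogs of either sex, 11–19 kg, anesthetized with sodium pentobarbital 35 mg/kg iv. Strain gauge arch on the right ventricle; left atrial pressure by atrial cannula transducer; aortic flow by extracorporeal flow meter. Drug was added to the blood reservoir and measured at 10 min, n = 5–8. Change vs control by paired t test.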

Canis familiaris [3] = experiment: The change in stroke volume after 10 min of 3.0 ug/kg administration in the dog heart-lung preparation; type: functional, Canis lupus familiaris; method in brief: as §2
Canis familiaris [4] = experiment: The heart rate was determined after 1.0 mg/kg administration with 20 mg/kg pentobarbital in the dog heart-lung preparation; type: functional, Canis lupus familiaris; method in brief: as §1
Canis familiaris [5] = experiment: The left atrial pressure was determined after 1.0 mg/kg administration with 20 mg/kg pentobarbital in the dog heart-lung preparation; type: functional, Canis lupus familiaris, Cardiac atrium; method in brief: as §1
Canis familiaris [6] = experiment: (§3) The change in cardiac output was determined after 10 min of 3.0 ug/kg administration in the dog heart-lung preparation; type: functional, Canis lupus familiaris; method in brief: as §2
Canis familiaris [7] = experiment: The stroke volume was determined after 1.0 mg/kg administration with 20 mg/kg pentobarbital in the dog heart-lung preparation; type: functional, Canis lupus familiaris; method in brief: as §1
Canis familiaris [8] = experiment: Pharmacological activity for Blood pressure, -20% in anesthetized dog was determined after intravenous administration; type: functional, Canis lupus familiaris
Method in brief: (§4)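 Anesthetized dogs; contractile force recorded by a left-ventricular Walton-Brodie strain gauge arch, heart rate from lead II EKG, plus blood pressure. Stabilized at least 30 min, then at least three iv doses given, one compound per animal, with return to basal between doses. Doses for +30% force, +15% rate and −20% BP were extrapolated from dose-response curves; geometric mean where repeated.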

Canis familiaris [9] = experiment: The change in heart rate was determined after 10 min of 1.0 ug/kg administration in the dog heart-lung preparation; type: functional, Canis lupus familiaris; method in brief: as §2
Canis familiaris [10] = experiment: The change in left atrial pressure was determined after 10 min of 3.0 ug/kg administration in the dog heart-lung preparation.; type: functional, Canis lupus familiaris, Cardiac atrium; method in brief: as §2
Canis familiaris [11] = experiment: The change in mean arterial blood pressure was determined after 1 mg/kg iv administration with 0.5 mg/kg, iv propranolol; type: functional, Canis lupus familiaris
Method in brief: (§5)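 Anesthetized dogs, N = 6 per group, given test agent 1 mg/kg iv or isoproterenol 0.1 μg/kg iv, with or without propranolol 0.5 mg/kg iv pretreatment. Percent change from control was recorded for contractile force (strain gauge arch) and for mean arterial BP. Values are means ± SE, compared by Student's t test.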

Canis familiaris [12] = experiment: The cardiac output was determined after 1.0 mg/kg administration with 20 mg/kg pentobarbital in the dog heart-lung preparation; type: functional, Canis lupus familiaris; method in brief: as §1
Canis familiaris [13] = experiment: The change in cardiac contractile force after 1 mg/kg iv administration with 0.5 mg/kg, iv propranolol; type: functional, Canis lupus familiaris, Heart; method in brief: as §5
Canis familiaris [14] = experiment: The change in stroke volume was determined after 10 min of 0.3 ug/kg administration in the dog heart-lung preparation; type: functional, Canis lupus familiaris; method in brief: as §2
Canis familiaris [15] = experiment: The change in heart rate was determined after 10 min of 0.3 ug/kg administration in the dog heart-lung preparation; type: functional, Canis lupus familiaris; method in brief: as §2
Canis familiaris [16] = experiment: The change in heart rate was determined after 10 min of 3.0 ug/kg administration in the dog heart-lung preparation; type: functional, Canis lupus familiaris; method in brief: as §2
Canis familiaris [17] = experiment: The change in cardiac contractile force was determined after 10 min of 3.0 ug/kg administration in the dog heart-lung preparation; type: functional, Canis lupus familiaris; method in brief: as §2
Canis familiaris [18] = experiment: The cardiac contractile force was determined after 1.0 mg/kg administration with 20 mg/kg pentobarbital in the dog heart-lung preparation; type: functional, Canis lupus familiaris; method in brief: as §1
Canis familiaris [19] = experiment: The change in left atrial pressure was determined after 10 min of 0.3 ug/kg administration in the dog heart-lung preparation; type: functional, Canis lupus familiaris, Cardiac atrium; method in brief: as §2
Canis familiaris [20] = experiment: The change in cardiac contractile force after 10 min of 3.0 ug/kg administration in the dog heart-lung preparation; type: functional, Canis lupus familiaris; method in brief: as §2
Canis familiaris [21] = experiment: The change in left atrial pressure was determined after 10 min of 3.0 ug/kg administration in the dog heart-lung preparation; type: functional, Canis lupus familiaris, Cardiac atrium; method in brief: as §2
Canis familiaris [22] = experiment: The change in stroke volume after 10 min of 1.0 ug/kg administration in the dog heart-lung preparation; type: functional, Canis lupus familiaris; method in brief: as §2
Canis familiaris [23] = experiment: The change in stroke volume was determined after 10 min of 1.0 ug/kg administration in the dog heart-lung preparation; type: functional, Canis lupus familiaris; method in brief: as §2
Canis familiaris [24] = experiment: Pharmacological activity for heart rate +15% in anesthetized dog was determined after intravenous administration; type: functional, Canis lupus familiaris; method in brief: as §4
Canis familiaris [25] = experiment: The change in mean arterial blood pressure was determined after 1 mg/kg iv administration; type: functional, Canis lupus familiaris; method in brief: as §5
Canis familiaris [26] = experiment: The change in stroke volume was determined after 10 min of 3.0 ug/kg administration in the dog heart-lung preparation; type: functional, Canis lupus familiaris; method in brief: as §2
Canis familiaris [27] = experiment: The change in cardiac contractile force was determined after 10 min of 1.0 ug/kg administration in the dog heart-lung preparation; type: functional, Canis lupus familiaris; method in brief: as §2
Canis familiaris [28] = experiment: Pharmacological activity for Contractile force, +30% in anesthetized dog was determined after intravenous administration; type: functional, Canis lupus familiaris; method in brief: as §4
Canis familiaris [29] = experiment: The change in left atrial pressure after 10 min of 0.3 ug/kg administration in the dog heart-lung preparation; type: functional, Canis lupus familiaris, Cardiac atrium; method in brief: as §2
Canis familiaris [30] = experiment: as §3; type: functional, Canis lupus familiaris; method in brief: as §2; remark: listed apart in the source
Canis familiaris [31] = experiment: The change in cardiac contractile force after 1 mg/kg iv administration, activity is expressed as % change.; type: functional, Canis lupus familiaris, Heart; method in brief: as §5

COc1ccc(C(=O)c2[nH]c(O)nc2C)cc1 was tested. Which Stroke work (Canis familiaris [1]) did it give?
Its Stroke work is 7.7 g.

And the Change (Canis familiaris [2])?
The Change was 62% and 88%.

What about the Change (Canis familiaris [3]) of the same compound?
The Change was -18%.

And the Heart rate (Canis familiaris [4])?
The Heart rate was 151 beats min-1.

And the Left atrial pressure (Canis familiaris [5])?
Its Left atrial pressure is 2.6 mmHg.

What about the Change (Canis familiaris [6]) of the same compound?
Its Change is 4%.

What about the Stroke volume (Canis familiaris [7]) of the same compound?
Its Stroke volume is 7 mL.

And the Equieffective dose (Canis familiaris [8])?
The Equieffective dose was 0.65 mg/kg.

What about the Change (Canis familiaris [9]) of the same compound?
The Change was 35% and 23%.

And the Change (Canis familiaris [10])?
The Change was -1.1 mmHg.

What about the Change (Canis familiaris [11]) of the same compound?
The Change was -33%.

And the Cardiac output (Canis familiaris [12])?
The Cardiac output was 1053 mL/min.

What about the Change (Canis familiaris [13]) of the same compound?
Its Change is 144%.

What about the Change (Canis familiaris [14]) of the same compound?
The Change was -0.7% and -10%.

What about the Change (Canis familiaris [15]) of the same compound?
Its Change is 22% and 14%.

What about the Change (Canis familiaris [16]) of the same compound?
Its Change is 41% and 28%.

What about the Change (Canis familiaris [17]) of the same compound?
Its Change is 129 g.

And the Cardiac contractile force (Canis familiaris [18])?
Its Cardiac contractile force is 88 g.

What about the Change (Canis familiaris [19]) of the same compound?
The Change was -49%.

What about the Change (Canis familiaris [20]) of the same compound?
Its Change is 179%.

What about the Change (Canis familiaris [21]) of the same compound?
The Change was -43%.

And the Change (Canis familiaris [22])?
Its Change is -16%.

What about the Change (Canis familiaris [23]) of the same compound?
Its Change is -1.1 mL.

And the Equieffective dose (Canis familiaris [24])?
The Equieffective dose was 0.4 mg/kg.

What about the Change (Canis familiaris [25]) of the same compound?
The Change was -27%.

What about the Change (Canis familiaris [26]) of the same compound?
The Change was -1.2 mL.

What about the Change (Canis familiaris [27]) of the same compound?
The Change was 96.7% and 121%.

What about the Equieffective dose (Canis familiaris [28]) of the same compound?
Its Equieffective dose is 0.16 mg/kg.

And the Change (Canis familiaris [29])?
The Change was -1.6 mmHg.

What about the Change (Canis familiaris [30]) of the same compound?
Its Change is 46 mL/min.

What about the Change (Canis familiaris [31]) of the same compound?
The Change was 127%.
